Results reported in publication PMC4258842 (Nature communications, 2014).
Entries after “also recorded” stand apart in the source; their conditions may differ. Values belong to the molecule of their own block, whether it stands above or below them.

Key:
[1] = target: T1, FOXM1 DBD-DNA interaction (Homo sapiens, UniProt Q08050); assay: EMSA displacement of FOXM1 DBD-DNA interaction; assay type: binding
T1 sequence (Q08050 222-360): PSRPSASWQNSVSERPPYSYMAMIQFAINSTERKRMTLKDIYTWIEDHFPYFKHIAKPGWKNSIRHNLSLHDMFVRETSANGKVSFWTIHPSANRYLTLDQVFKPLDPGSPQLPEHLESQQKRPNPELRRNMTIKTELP
How it was run: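 The DNA-binding domain of human FOXM1c was expressed as a GST fusion in E. coli BL21(DE3), induced with 1 mM IPTG at 18°C overnight. DBD (750 nM final) was preincubated with test compound 1.5 h at RT. FAM-labelled 16-bp consensus dsDNA (15 nM final) was added for 15 min. Samples ran on 6% retardation gels and were imaged by fluorescence.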

[2] = system: MCF-7 breast cancer cells; assay: 72 h growth inhibition in MCF-7 cells; assay type: cell-based; conditions: Homo sapiens, MCF7, 72 h, read-out: GI50 (50% growth inhibition)
How it was run: (§1)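 Cell lines came from ECACC. MCF-7 and MDA-MB-231 were grown in DMEM + 10% FBS, and PEO-1 in RPMI + 10% FBS. Cells were exposed to test compound for 72 h. GI50 is the concentration giving 50% growth inhibition.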

[3] = system: MDA-MB-231 ER-negative breast cancer cells; assay: Cell viability assay, MDA-MB-231 cells; assay type: cell-based; conditions: Homo sapiens, MDA-MB-231, 72 h
How it was run: as §1

[4] = system: PEO-1 ovarian cancer cells; assay: Cell viability assay, PEO-1 cells; assay type: cell-based; conditions: Homo sapiens, PEO1, 72 h
How it was run: as §1

FOXM1 in MCF-7 cells = assay: Western blot of total lysate and chromatin fraction of treated MCF-7 cells; assay type: cell-based, human; conditions: 6 h, 20 μM
How it was run: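 MCF-7 cells were treated 6 h with test compound or DMSO. Whole-cell RIPA lysates and isolated chromatin pellets (sonicated in Laemmli buffer) ran on 8–16% Tris-glycine gels. Blots were probed overnight at 4°C with anti-FOXM1 (1:1000), actin (1:5000) or histone H3 (1:10000), then with IR-dye secondaries. FOXM1 was quantified relative to actin (lysate) or H3 (chromatin).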

20S proteasome = 20S proteasome activity assay; assay type: biochemical; conditions: 10 μM inhibitor, 37°C, 90 m
How it was run: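 Recombinant 20S proteasome with an AMC-linked peptide substrate that fluoresces on cleavage. Substrate dilution of 1:200 was chosen from an AMC standard curve. Test compound at 10 μM or DMSO control was mixed with enzyme and substrate and incubated 90 min at 37°C. Fluorescence was read at 380/460 nm and normalized to DMSO, with MG-132 as reference inhibitor.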

[5] = system: FOXM1 occupancy at CCNB1 and CDC25B gene promoters; assay: FOXM1 ChIP followed by qRT-PCR in MCF-7 cells; assay type: cell-based, human; conditions: 6 h treatment
How it was run: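 MCF-7 cells at 70% confluence were treated 6 h with test compound or DMSO. Cells were crosslinked with 1% formaldehyde 10 min at RT, quenched with glycine, lysed and sonicated. Immunoprecipitation used 3 μg rabbit polyclonal anti-FOXM1 on protein-A beads overnight, with elution at 65°C for 16 h. SYBR qPCR (40 cycles) amplified CDC25B and CCNB1 promoters. Enrichment was normalized to a cyclin D1 intergenic control region.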

[6] = system: FOXM1 target gene transcripts in MCF-7 cells; assay: RNA-seq differential expression in MCF-7 cells; assay type: cell-based, human; conditions: 6 h
How it was run: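 MCF-7 cells were treated for 3, 6 or 9 h, in three replicates per time point, against 0 h controls. TruSeq libraries gave 100-nt single-end reads, which were adapter/quality trimmed, aligned to hg19 and counted per gene. Differential expression used the edgeR exact test with library-size (CPM) normalization, and FDR < 0.01 counted as significant.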

[7] = system: genes with FOXM1 promoter occupancy (ENCODE ChIP-seq, MCF-7); assay type: cell-based, human; conditions: ENCODE ChIP-seq datasets
How it was run: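 Differentially expressed genes at 3 h were defined as FDR < 0.01 and logFC > 0.3 […]. ENCODE FOX-family ChIP-seq peaks (MACS) shared by both duplicates were mapped to promoters (−2000 to +100 bp of TSS). Proportions were compared by chi-squared test. Temporal clusters came from fuzzy c-means (9 clusters, fuzzification 1.35) on 1552 genes with abs(logFC) > 0.75.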

[8] = system: CDC25B expression in MDA-MB-231 cells; assay: CDC25B expression in MDA-MB-231 cells; assay type: cell-based, human; conditions: 3 h treatment
How it was run: (§2)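 MDA-MB-231 (DMEM + 10% FBS) or PEO-1 (RPMI + 10% FBS) cells were exposed to test compound for 3 h. CDC25B transcript was measured by qRT-PCR with commercial gene-specific primer sets, with ACTB and YWHAZ primer sets also run.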

[9] = system: CDC25B expression in PEO-1 cells; assay: CDC25B expression in PEO-1 cells; assay type: cell-based, human; conditions: 3 h treatment
How it was run: as §2

FOXM1 DBD (GST fusion) [10] = target: T2, FOXM1 DBD (GST fusion) (Homo sapiens, UniProt Q08050 222-360); assay: EMSA
T2 sequence: T1 sequence (Q08050 222-360)

[11] = target: T3, FOXM1 full length (FOXM1c, GST fusion) (Homo sapiens, UniProt Q08050 1-763); assay: fluorescence polarization
T3 sequence: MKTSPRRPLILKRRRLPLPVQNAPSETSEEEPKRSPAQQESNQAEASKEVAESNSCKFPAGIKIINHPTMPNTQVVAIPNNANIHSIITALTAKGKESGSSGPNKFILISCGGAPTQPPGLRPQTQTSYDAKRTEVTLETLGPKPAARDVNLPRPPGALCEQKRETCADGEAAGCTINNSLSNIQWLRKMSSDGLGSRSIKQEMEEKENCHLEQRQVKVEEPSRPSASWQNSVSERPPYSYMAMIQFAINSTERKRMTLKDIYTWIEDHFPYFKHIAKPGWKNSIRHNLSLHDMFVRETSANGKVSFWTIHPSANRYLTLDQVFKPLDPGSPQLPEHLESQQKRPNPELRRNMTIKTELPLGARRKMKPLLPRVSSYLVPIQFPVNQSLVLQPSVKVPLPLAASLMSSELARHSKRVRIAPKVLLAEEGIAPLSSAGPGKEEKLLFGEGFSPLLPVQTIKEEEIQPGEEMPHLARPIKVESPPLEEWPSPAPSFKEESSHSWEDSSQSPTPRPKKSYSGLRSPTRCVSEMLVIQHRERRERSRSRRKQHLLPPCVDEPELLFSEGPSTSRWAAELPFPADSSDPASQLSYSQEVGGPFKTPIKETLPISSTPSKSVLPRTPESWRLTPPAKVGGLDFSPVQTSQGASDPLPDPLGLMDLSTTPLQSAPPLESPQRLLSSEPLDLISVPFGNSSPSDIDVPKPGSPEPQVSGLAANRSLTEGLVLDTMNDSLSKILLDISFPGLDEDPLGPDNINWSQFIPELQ

FOXM1 DBD (GST fusion) [12] = target: T2, FOXM1 DBD (GST fusion); assay: fluorescence polarization
FOXM1 DBD (GST fusion) [13] = target: T2, FOXM1 DBD (GST fusion); assay: fluorescence polarization; remark: listed apart in the source
FOXM1 DBD (GST fusion) [14] = target: T2, FOXM1 DBD (GST fusion); assay: competition

IC50 [1]: 22500 ± 12300 nM
GI50 [2]: 18000 ± 3000 nM
GI50 [3]: 21800 nM
GI50 [4]: 18100 nM
enrichment of differentially expressed genes for promoter occupancy of other FOX transcription factors (FOXA1, FOXA2, FOXP2) [7]: did not show enrichment
Molecule: Nc1c(C(=O)Nc2ccc(F)cc2)sc2nc(-c3cccs3)cc(C(F)(F)F)c12 [FDI-6, 3-amino-N-(4-fluorophenyl)-6-(thiophen-2-yl)-4-(trifluoromethyl)thieno[2,3-b]pyridine-2-carboxamide]
decrease of chromatin bound FOXM1 (FOXM1 in MCF-7 cells; MCF-7 cells, normalized to Histone H3): ~50%
overall amount of FOXM1 protein (FOXM1 in MCF-7 cells; MCF-7 total lysate, normalized to Actin): unaffected
inhibition of the 20S proteasome (20S proteasome): did not inhibit; also recorded: inactive
change in FOXM1 occupancy at CCNB1 gene promoter [5]: −0.68 log2 fold
change in FOXM1 occupancy at CDC25B gene promoter [5]: −0.64 log2 fold
AURKA transcript change [6]: −0.83 log2 fold change
CCNA2 transcript change [6]: −0.65 log2 fold change
CCNB1 transcript change [6]: −0.86 log2 fold change
CDKN3 transcript change [6]: −0.739 log2 fold change
CENPA transcript change [6]: −0.61 log2 fold change
KIF20A transcript change [6]: −1.22 log2 fold change
NEK2 transcript change [6]: −0.86 log2 fold change
PLK1 transcript change [6]: −0.92 log2 fold change
CDC25B expression [8]: down-regulates
CDC25B expression [9]: down-regulates

IC50 [1]: 45000 ± 16400 nM
GI50 [2]: 2700 nM
Molecule: C=C(NC(=O)C(=C)NC(=O)c1csc(C2=N[C@@H]3c4csc(n4)[C@H]4NC(=O)c5csc(n5)[C@H]([C@](C)(O)[C@@H](C)O)NC(=O)[C@H]5CSC(=N5)/C(=C/C)NC(=O)[C@H]([C@@H](C)O)NC(=O)c5csc(n5)[C@]3(CC2)NC(=O)[C@H](C)NC(=O)C(=C)NC(=O)[C@H](C)NC(=O)[C@H]([C@@H](C)CC)N[C@@H]2C=Cc3c([C@H](C)O)cc(nc3[C@H]2O)C(=O)O[C@@H]4C)n1)C(N)=O [thiostrepton, reference compound]

B1: FOXM1 consensus DNA probe, 16 bp (dsDNA)
DNA 1: AAACAAACAAACAATC
DNA 2: GATTGTTTGTTTGTTT
Kd (FOXM1 DBD (GST fusion) [10]): 301 ± 21 nM
Kd [11]: 300 ± 64 nM
Kd (FOXM1 DBD (GST fusion) [12]): 224 ± 30 nM
Kd (FOXM1 DBD (GST fusion) [13]): 158 nM

B2: unlabeled FOXM1 consensus DNA, 16 bp (dsDNA)
DNA 1: AAACAAACAAACAATC
DNA 2: GATTGTTTGTTTGTTT
IC50 (FOXM1 DBD (GST fusion) [14]): 57 ± 5 nM
